The target of experiment [1] is T1, Anoctamin-1 (Homo sapiens) (UniProt Q5XXA6).
T1 sequence (whole entry): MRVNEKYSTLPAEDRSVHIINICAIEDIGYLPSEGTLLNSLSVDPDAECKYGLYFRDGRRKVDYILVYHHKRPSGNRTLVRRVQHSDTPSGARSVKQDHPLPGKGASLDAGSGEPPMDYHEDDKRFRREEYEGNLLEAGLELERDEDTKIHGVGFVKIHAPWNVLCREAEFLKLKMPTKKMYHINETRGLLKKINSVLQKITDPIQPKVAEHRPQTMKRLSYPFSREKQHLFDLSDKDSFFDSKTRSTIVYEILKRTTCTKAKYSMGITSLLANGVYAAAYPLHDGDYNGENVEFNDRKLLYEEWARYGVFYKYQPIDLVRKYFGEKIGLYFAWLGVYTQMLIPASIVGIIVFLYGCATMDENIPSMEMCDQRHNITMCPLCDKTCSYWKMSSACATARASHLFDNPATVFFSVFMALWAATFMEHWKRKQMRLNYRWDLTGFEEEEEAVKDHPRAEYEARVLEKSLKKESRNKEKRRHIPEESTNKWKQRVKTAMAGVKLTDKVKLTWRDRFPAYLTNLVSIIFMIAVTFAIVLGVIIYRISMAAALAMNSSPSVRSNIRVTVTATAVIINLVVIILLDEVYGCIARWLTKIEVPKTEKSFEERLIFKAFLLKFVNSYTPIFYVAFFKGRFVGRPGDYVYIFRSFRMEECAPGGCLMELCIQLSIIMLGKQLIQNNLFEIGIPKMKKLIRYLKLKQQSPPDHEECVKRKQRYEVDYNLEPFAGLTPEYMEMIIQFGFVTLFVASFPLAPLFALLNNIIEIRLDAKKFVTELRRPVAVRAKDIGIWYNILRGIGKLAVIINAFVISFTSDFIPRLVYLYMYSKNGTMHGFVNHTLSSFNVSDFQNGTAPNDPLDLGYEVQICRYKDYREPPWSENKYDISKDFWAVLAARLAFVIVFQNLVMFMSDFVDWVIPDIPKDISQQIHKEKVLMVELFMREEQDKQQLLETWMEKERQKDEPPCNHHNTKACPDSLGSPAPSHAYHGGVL
Briefly: Induction of ANO1 degradation in human U251 cells at 10 uM preincubated with compound for 6 hrs followed by treatment with proteasome inhibitor, MG132 for 18 hrs by western blot analysis. Format: cell-based. The settings on record: U-251, time 24.0 hrs. The method, boiled down: (§1)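 U251 cells (5×10^5) treated with 10 μM inhibitor for 24 h. Alternatively, treated 6 h with 10 μM inhibitor, then MG132 (20 μM, a proteasome inhibitor) for a further 18 h. NP40 lysates immunoblotted for ANO1, β-actin as loading control; band densitometry.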
In general terms: Immunoblotting shows a protein as a band on a membrane.

Experiment [2] concerns U-251. Kind of experiment: Inhibition of anchorage-independent colony formation in human U251 cells incubated for 14 days by crystal violet staining based soft agar colony formation assay. Format: functional, cell-based. As to conditions: dose 30-100 µM, time 14.0 day. The method, boiled down:
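Soft agar assay: 2.0×10^3 U251 cells in complete medium with 0.3% agar over a 0.6% bottom agar layer. Treated with compounds at 1-100 μM for 14 days, 37 °C, 5% CO2. Colonies stained with crystal violet for 24 h, whole wells photographed and colonies counted against DMSO control; n = 3.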

The target in experiment [3] is T1, Anoctamin-1 (Homo sapiens). Briefly: Induction of ANO1 degradation in human U251 cells at 10 uM incubated for 24 hrs by western blot analysis. The experiment is classed as cell-based. As to conditions: U-251. The gist of the method: as §1
In experiment [4] the test system is U-251. Kind of experiment: Inhibition of cell migration in human U251 cells incubated for 18 hrs by wound healing assay. The experiment is classed as functional, cell-based. As to conditions: dose 1-10 µM. The method, boiled down:
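U251 monolayer, 2.0×10^5 cells/well, plated overnight, then scratched and washed with PBS. Incubated 18 h in complete medium with compound (1, 5 or 10 μM). Wound area imaged before and after incubation; migration ratio taken from migrated area. One-way ANOVA.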

The target of experiment [5] is T2, Protein tweety homolog 1 (Mus musculus) (UniProt Q9D3A9).
T2 sequence (whole entry): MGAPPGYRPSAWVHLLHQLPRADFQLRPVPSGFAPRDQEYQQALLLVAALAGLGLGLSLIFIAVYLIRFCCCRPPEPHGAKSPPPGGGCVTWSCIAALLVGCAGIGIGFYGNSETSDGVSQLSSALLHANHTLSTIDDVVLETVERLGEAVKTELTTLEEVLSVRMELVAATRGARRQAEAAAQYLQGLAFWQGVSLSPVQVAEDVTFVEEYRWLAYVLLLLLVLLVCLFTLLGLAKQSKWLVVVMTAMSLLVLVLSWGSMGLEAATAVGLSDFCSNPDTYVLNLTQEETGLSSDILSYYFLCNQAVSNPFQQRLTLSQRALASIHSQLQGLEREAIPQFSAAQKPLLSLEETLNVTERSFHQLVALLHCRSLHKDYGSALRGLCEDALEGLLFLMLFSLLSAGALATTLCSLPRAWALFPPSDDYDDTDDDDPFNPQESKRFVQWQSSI
Kind of experiment: Inhibition of GFP-fused mouse TTYH1 channel expressed in HEK293A cells assessed as inhibition of channel current amplitude at 1 to 10 uM at membrane potential of +80 mV by patch clamp electrophysiology assay. The experiment is classed as cell-based. As to conditions: HEK293-A, dose 1-10 µM. The method, boiled down:
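Whole-cell recording at room temperature in HEK293A cells transfected with GFP-mANO1, GFP-mANO2 or GFP-mTTYH1. 1 s ramps from +80 to -80 mV, holding potential -10 mV. For ANO1/ANO2: pipette CsCl 146 mM with Ca-EGTA-NMDG, pH 7.3; bath NaCl-based, pH 7.3. For TTYH1: Tris-aspartate pipette (pH 7.2) and Tris-HCl bath (pH 7.4), with […] and BaCl2 added to block K+ channels, and hypotonic (220 mOsm/kg) bath. Washout recordings assessed reversibility.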
A general note: Patch clamp records ionic current or voltage across a cell membrane.

Experiment [6] addresses T1, Anoctamin-1 (Homo sapiens). Kind of experiment: Inhibition of ANO1 in human U251 cells assessed as inhibition of channel current at 10 uM by patch clamp electrophysiology assay. Format: cell-based. As to conditions: U-251. The method, boiled down:
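Endogenous ANO1 currents recorded by whole-cell patch clamp in U251 cells, room temperature. 1 s ramps from +80 to -80 mV, holding potential -10 mV. CsCl-based pipette with Ca-EGTA-NMDG (pH 7.3) and NaCl-based bath (pH 7.3).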

Active and inactive are the calls of the source. The calls are words filed in the database; no cut-off is given here.

By inhibition is commonly meant the drop in the measured response relative to a control, in per cent.

Take `CC(C)(C)C(=O)Nc1sc2c(c1C(N)=O)CCC(C(C)(C)C)C2` (configuration not stated): the result in experiment [1] was inactive. Further, the inhibition result in the experiment with U-251 [2] is “Dose-dependent effect”; in the experiment with U-251 [4], “Dose-dependent effect”; in experiment [6], 40%. For the same molecule, in experiment [3], the outcome was Active. The inhibition result in experiment [5] is “inactive”.

As for `NC(=O)c1c(NC(=S)NC(=O)c2ccc(Cl)cc2)sc2c1CCC2`, the outcome in experiment [1] was inactive. The inhibition entry is “Dose-dependent effect” with U-251 [2], “Dose-dependent effect” in the experiment on U-251 [4] and 60% in experiment [6]. Further, the outcome in experiment [3] was Active. In experiment [5], the inhibition result was “inactive”.

Source of the values: ChEMBL document CHEMBL4706565, “Anti-glioma effects of 2-aminothiophene-3-carboxamide derivatives, ANO1 channel blockers” (Eur J Med Chem, 2020).
